Our source for the selectivity ratio, EC50 and CC50 values is ChEMBL document CHEMBL1153019, “Lignans with anti-HIV activity from Schisandra propinqua var. sinensis” (J Nat Prod, 2009).

Structures are written as SMILES.

Series [1] can be described thus: Selectivity index, ratio of CC50 for human C8166 cells to EC50 for HIV1 3B. Particulars: read-out: Ratio CC50/EC50. Type of series: toxicity, cell-based.
Series [2] relates to Human immunodeficiency virus 1. Nature of the series: Antiviral activity against HIV1 3B in human C8166 cells assessed as inhibition of virus-induced cytopathogenicity. The series is classed as functional, organism-based. The conditions noted are these: Human immunodeficiency virus 1, 3B. In a few lines:
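HIV-1 cytopathic-effect inhibition in C8166 cells, run in parallel with the cytotoxicity test. AZT served as positive control, and EC50 was the read-out.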
In general terms: Cytopathic effects are the visible damage that an infection or toxin causes in cultured cells.

Series [3] is described as follows: Cytotoxicity against human C8166 cells by MTT assay. Type of series: cell-based. A digest of the protocol:
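MTT read-out of C8166 cell viability, run in parallel with the anti-HIV-1 cytopathic-effect assay. AZT served as positive control, and CC50 was derived.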
(In general: Tetrazolium dyes change colour on reduction, which living cells bring about.)

`COc1cc2c(c(OC)c1OC)-c1c(cc3c(c1OC)OCO3)[C@H](OC(=O)c1ccccc1)[C@H](C)[C@](C)(O)[C@H]2OC(=O)c1ccccc1`: the selectivity ratio in series [1] is over 8.7. Also, the EC50 in series [2] worked out at 22.9 µM. The CC50 in series [3] is over 200 µM.
The matching figures for `COc1cc2c(c(OC)c1OC)-c1c(cc3c(c1OC)OCO3)[C@H](OC(=O)c1ccccc1)[C@H](C)[C@](C)(O)[C@H]2OC(=O)/C=C/c1ccccc1`: over 3.9, 51.4 µM and over 200 µM.
The matching figures for `COc1cc(C[C@@H](C)[C@@H](C)Cc2ccc(OC)c(OC)c2)ccc1O`: 5.8, 2.9 µM and 17.2 µM.
With `C/C=C(\C)C(=O)O[C@H]1c2cc(OC)c(OC)c(OC)c2-c2c(cc3c(c2OC)OCO3)[C@H](OC(=O)c2ccccc2)[C@H](C)[C@H]1C`, in series [1], the selectivity ratio turned out to be 5.1. In series [2], the 50% effective concentration (EC50) worked out at 15.4 µM. Moreover, the CC50 in series [3] was determined as 78.2 µM.
On the same counts, the results for `C/C=C(\C)C(=O)O[C@H]1c2cc(OC)c(OC)c(OC)c2-c2c(cc3c(c2OC)OCO3)[C@H](OC(=O)/C=C/c2ccccc2)[C@H](C)[C@]1(C)O` are over 25.2, 7.9 µM and over 200 µM.
The matching figures for `COc1ccc([C@@H]2O[C@H](c3ccc4c(c3)OCO4)[C@@H](C)[C@@H]2C)cc1O`: 2.9, 6.8 µM and 19.9 µM.
For `COc1ccc([C@H]2O[C@H](c3ccc4c(c3)OCO4)[C@@H](C)[C@H]2C)cc1OC`, in series [1], the selectivity ratio turned out to be 6.7. The EC50 in series [2] worked out at 15.5 µM. Further, the CC50 in series [3] was determined as 104 µM.
On the same counts, the results for `CCCCCC(=O)O[C@H]1c2cc3c(c(OC)c2-c2c(cc(OC)c(OC)c2OC)[C@H](OC(=O)c2ccccc2)[C@@](C)(O)[C@H]1C)OCO3` are 4.1, 28.7 µM and 119 µM.
On the same counts, the results for `COc1cc2c(c(OC)c1OC)-c1c(cc3c(c1OC)OCO3)C(=O)[C@@H](C)[C@@H](C)C2` are over 9.8, 20.4 µM and over 200 µM.
On the same counts, the results for `COc1cc2c(cc1O)C[C@@H](C)[C@@H](C)[C@@H]2c1ccc(OC)c(OC)c1` are 6.7, 4.5 µM and 30 µM.
As for `COc1ccc([C@H]2O[C@@H](c3ccc(OC)c(OC)c3)[C@H](C)[C@@H]2C)cc1OC` [GALGRAVIN], in series [1], the selectivity ratio is 5.6. Further, in series [2], the EC50 amounted to 7.7 µM. The compound also registered a CC50 in series [3] of 43.4 µM.
Consider `C/C=C(/C)C(=O)O[C@H]1c2cc(OC)c(OC)c(OC)c2-c2c(cc3c(c2OC)OCO3)[C@H](OC(C)=O)[C@H](C)[C@@H]1C` [INTERIOTHERIN C], for which, in series [1], the selectivity ratio is over 20.2. The half-maximal effective concentration (EC50) in series [2] is 9.9 µM. The CC50 in series [3] is over 200 µM.
The matching figures for `COc1cc2c(c(OC)c1OC)-c1c(cc3c(c1OC)OCO3)[C@H](OC(C)=O)[C@H](C)[C@H](C)C2` [KADSURIN]: over 2.5, 79.1 µM and over 200 µM.
On the same counts, the results for `COc1cc(C[C@@H](C)[C@@H](C)Cc2ccc(O)c(OC)c2)ccc1O` [MESODIHYDROGUAIARETIC ACID] are 6.2, 4 µM and 24.9 µM.
The matching figures for `C/C=C(\C)C(=O)Oc1c(OC)c(OC)cc2c1-c1c(cc(OC)c(OC)c1OC)[C@H](O)[C@H](C)[C@H](C)C2` [METHYL SCHISANTHERIN F]: over 12.7, 15.7 µM and over 200 µM.
For the compound `COc1ccc(C[C@@H](C)[C@@H](C)Cc2ccc(OC)c(OC)c2)cc1OC` [TERAMEPROCOL], the selectivity ratio in series [1] was 2. Further, the 50% effective concentration (EC50) in series [2] is 14.8 µM. This compound displayed a CC50 in series [3] of 28.8 µM.
With `CC[C@H](C)C(=O)Oc1c(OC)c(OC)cc2c1-c1c(cc(OC)c(OC)c1OC)[C@H](O)[C@H](C)[C@H](C)C2` [TIEGUSANIN A], the selectivity ratio in series [1] was over 6.7. Moreover, in series [2], the EC50 was determined as 29.8 µM. This compound also had a half-maximal cytotoxic concentration (CC50) in series [3] of over 200 µM.
The matching figures for `COc1cc2c(c(OC)c1OC)-c1c(cc(OC)c(OC)c1OC(=O)c1ccccc1)[C@H](O)[C@H](C)[C@H](C)C2` [TIEGUSANIN C]: over 10.8, 18.5 µM and over 200 µM.
On the same counts, the results for `COc1c(O)cc2c(c1OC)-c1c(cc3c(c1OC)OCO3)C[C@@H](C)[C@@H](C)[C@H]2OC(=O)/C=C/c1ccccc1` [TIEGUSANIN L] are 10.2, 7.3 µM and 74.1 µM.
The matching figures for `COc1ccc(CC(C)C(C)Cc2cc(OC)c(OC)c(OC)c2)cc1OC` (stereo not drawn) [TIEGUSANIN N]: 2.6, 9.4 µM and 24.5 µM.
Regarding `Cc1cn([C@H]2C[C@H](N=[N+]=[N-])[C@@H](CO)O2)c(=O)[nH]c1=O` [ZIDOVUDINE], the selectivity ratio in series [1] is over 500000. Moreover, the EC50 in series [2] came to 0.00195 µM. In series [3], this compound gave a CC50 of over 1000 µM.

The term EC50 denotes the concentration that produces a half-maximal response. Broadly, the CC50 is the concentration giving 50% cytotoxicity. High values mean better tolerance by the cells, low ones harm at low concentration.
